The test system of series [1] is Mus musculus. Kind of series: Acute toxicity in Kunming mouse assessed as mortality at 12 umol/kg, iv after 8 hrs post dose. It counts as organism-based. Conditions: in vivo.
In series [2] the test system is Mus musculus. Nature of the series: Toxicity in BALB/C nude mouse xenografted with human MDA-MB-231 cells assessed as histopathologic change in spleen at 12 umol/kg, iv administered starting on day 5 measured after day 22 by hematoxylin-eosin staining-based assay. It counts as organism-based. The note with it: in vivo. In short, it runs like this:
(§1)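 Tissues from dosed xenograft mice fixed for 24 h and paraffin-embedded. Sections of 5 μm, H&E stained; heart, liver, spleen, lung, kidney and femur examined by a pathologist blind to treatment.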
A general note: A xenograft is tissue or cells of one species grown in another, often human tumour cells in immunodeficient mice.

Series [3] relates to MDA-MB-231. Kind of series: Antitumor activity against human MDA-MB-231 cells xenografted in BALB/C nude mouse assessed as tumor weight at 12 umol/kg, iv administered starting on day 5 measured after day 22 (reference value: 0.67 +/- 0.14 g). It counts as functional. A digest of the protocol:
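Female BALB/C mice inoculated subcutaneously in the back with 1 × 10^7 MDA-MB-231 cells in Matrigel–PBS (1:1). From day 5, daily iv dosing in 5% Solutol-HS15 vehicle, with a vehicle control group. Tumours measured by caliper every 2 days (v = 0.5 × a × b²); tumour weight as mean ± SEM, n = 6, one-way ANOVA with Tukey's test.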

In series [4] the test system is Mus musculus. Kind of series: Toxicity in BALB/C nude mouse xenografted with human MDA-MB-231 cells assessed as histopathologic change in lungh at 12 umol/kg, iv administered starting on day 5 measured after day 22 by hematoxylin-eosin staining-based assay. In kind it is organism-based. Conditions: in vivo. A digest of the protocol:
as §1

Series [5] concerns Mus musculus. Kind of series: Cardiotoxicity in BALB/C nude mouse xenografted with human MDA-MB-231 cells assessed as change in interventricular septal diastole dimension at 12 umol/kg, iv administered starting on day 5 measured after day 22 by echocardiography. Conditions: in vivo. In kind it is toxicity, organism-based. In short, it runs like this: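 Same MDA-MB-231 xenograft mice, given daily iv doses in 5% HS15 from day 5. After 22 days of dosing, transthoracic echocardiography with a 21 MHz transducer under 1.5% isoflurane, supine. M-mode images taken from the parasternal short-axis view at the papillary muscle; IVSd, IVSs, LVIDd and LVIDs derived, n = 6.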

Series [6] relates to Mus musculus. Nature of the series: Toxicity in BALB/C nude mouse xenografted with human MDA-MB-231 cells assessed as body weight change at 12 umol/kg, iv administered starting on day 5 measured after day 22. In kind it is organism-based. The note with it: in vivo.
Series [7] can be described thus: In vivo prodrug activation in tumor of BALB/C nude mouse xenografted with human MDA-MB-231 cells assessed as FAP-alpha mediated (S)-((3S,5R,8R,9S,10S,11S,13R,14S,17R)-11,14-dihydroxy-10,13-dimethyl-12-oxo-17-(2-oxo-2H-pyran-5-yl)hexadecahydro-1H-cyclopenta[a]phenanthren-3-yl) 2-amino-3-(1H-indol-3-yl)propanoate formation at 40 umol/L by LC-MS/MS analysis. Further details: species or system Neoplasm. In short, it runs like this:
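Tumour and heart tissue weighed and homogenized on ice in PBS, pH 7.4, then incubated with prodrug at 40 μmol/L. Bufalin at 2 μmol/L added as internal standard; reaction stopped with acetonitrile and spun at 18 000g for 30 min. Active form quantified by LC-MS/MS against a standard curve of 0.625–40 μmol/L; mean ± SEM of three samples.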

Series [8] concerns MDA-MB-435. Kind of series: Antiproliferative activity against wild type human MDA-MB-435 cells expressing FAP-alpha incubated for 48 hrs by MTT assay. Conditions: MDA-MB-435, 48 h. In kind it is functional, cell-based. In short, it runs like this: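 Cells grown in DMEM with 10% FBS and 1% penicillin-streptomycin at 37 °C, 5% CO2; 10% heat-inactivated FBS used during cytotoxicity testing to exclude serum FAP activity. Viability read by MTT; IC50 as mean ± SEM of at least three independent experiments. Transfected lines were made from MDA-MB-231 with human FAPα plasmid or empty pCMV6-Entry vector and checked by Western blot at 48 h.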
A general note: Formazan colour is commonly taken as a measure of viable cells.

The subject of series [9] is Mus musculus. Kind of series: Toxicity in BALB/C nude mouse xenografted with human MDA-MB-231 cells assessed as abnormal food intake at 12 umol/kg, iv administered starting on day 5 measured after day 22. It counts as organism-based. Conditions: in vivo.
The test system of series [10] is Mus musculus. Nature of the series: Hepatotoxicity in BALB/C nude mouse xenografted with human MDA-MB-231 cells at 12 umol/kg, iv administered starting on day 5 measured after day 22 by hematoxylin-eosin staining-based assay. In kind it is toxicity, organism-based. Conditions: in vivo. In short, it runs like this:
as §1

Series [11] has as its target T1, Prolyl endopeptidase FAP (Homo sapiens, UniProt Q12884).
T1 sequence (Q12884 whole entry): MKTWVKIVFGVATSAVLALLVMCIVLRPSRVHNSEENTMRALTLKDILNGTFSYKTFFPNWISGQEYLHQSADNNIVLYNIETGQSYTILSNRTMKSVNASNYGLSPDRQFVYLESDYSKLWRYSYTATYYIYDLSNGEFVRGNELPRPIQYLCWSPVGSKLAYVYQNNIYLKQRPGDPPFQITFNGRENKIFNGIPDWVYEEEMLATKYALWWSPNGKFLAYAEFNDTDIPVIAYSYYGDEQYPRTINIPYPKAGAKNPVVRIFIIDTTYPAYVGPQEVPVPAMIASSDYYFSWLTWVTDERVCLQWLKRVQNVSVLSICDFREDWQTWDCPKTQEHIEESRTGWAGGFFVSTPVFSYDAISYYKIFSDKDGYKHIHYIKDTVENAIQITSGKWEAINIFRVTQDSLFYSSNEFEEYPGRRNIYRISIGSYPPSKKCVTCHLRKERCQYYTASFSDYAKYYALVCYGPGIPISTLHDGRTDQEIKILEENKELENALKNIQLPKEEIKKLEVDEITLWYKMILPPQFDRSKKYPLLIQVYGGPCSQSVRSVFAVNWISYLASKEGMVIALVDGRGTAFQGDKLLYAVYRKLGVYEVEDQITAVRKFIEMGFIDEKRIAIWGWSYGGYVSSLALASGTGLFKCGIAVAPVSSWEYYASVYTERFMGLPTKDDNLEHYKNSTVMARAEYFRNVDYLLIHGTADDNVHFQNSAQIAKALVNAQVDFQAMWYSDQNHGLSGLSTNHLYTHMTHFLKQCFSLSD
Nature of the series: Prodrug activation assessed as recombinant human FAP-alpha mediated (S)-((3S,5R,8R,9S,10S,11S,13R,14S,17R)-11,14-dihydroxy-10,13-dimethyl-12-oxo-17-(2-oxo-2H-pyran-5-yl)hexadecahydro-1H-cyclopenta[a]phenanthren-3-yl) 2-amino-3-(1H-indol-3-yl)propanoate formation at 40 umol/L after 6 hrs in presence of FAP-alpha inhibitor talabostat by UPLC-MS/MS analysis. The note with it: 40 µM. In short, it runs like this:
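Prodrug at 40 μmol/L incubated with rhFAPα at 0.45 μg/mL in 0.2 mL buffer at 37 °C for 6 h, with bufalin at 2 μmol/L as internal standard. Stopped with acetonitrile and spun at 18 000g for 15 min. Released active form measured by UPLC-MS/MS via peak-area ratio against a standard curve of 0.625–40 μmol/L.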

Series [12] concerns Mus musculus. Nature of the series: Toxicity in BALB/C nude mouse xenografted with human MDA-MB-231 cells assessed as abnormal behavioral at 12 umol/kg, iv administered starting on day 5 measured after day 22. The note with it: in vivo. It counts as organism-based.
Series [13] deals with T1, Prolyl endopeptidase FAP. Nature of the series: Prodrug activation assessed as recombinant human FAP-alpha mediated (S)-((3S,5R,8R,9S,10S,11S,13R,14S,17R)-11,14-dihydroxy-10,13-dimethyl-12-oxo-17-(2-oxo-2H-pyran-5-yl)hexadecahydro-1H-cyclopenta[a]phenanthren-3-yl) 2-amino-3-(1H-indol-3-yl)propanoate formation by measuring intrinsic clearance at 40 umol/L […] by UPLC-MS/MS analysis. The note with it: 40 µM.

SMILES strings stand for the structures.

Consider `C[C@]12CC[C@H](OC(=O)[C@H](Cc3c[nH]c4ccccc34)NC(=O)[C@@H]3CCCN3C(=O)CNC(=O)OCc3ccccc3)C[C@H]1CC[C@@H]1[C@@H]2[C@H](O)C(=O)[C@]2(C)[C@@H](c3ccc(=O)oc3)CC[C@]12O`, for which the Activity result in series [1] was “Non-Toxic”; in series [2], “Non-Toxic”; in series [3] it was 0.43 g; in [4] it was “Non-Toxic”; in series [5] it was “Non-Toxic”; in series [6], “Non-Toxic”. Moreover, the Activity result in series [9], in series [10] and in series [12] was “Non-Toxic” each time. Besides, the Drug metabolism in series [7] is 19.82 µmol/L; in [11] it was “Metabolite_Notdetected”. Besides, the IC50 – broadly, the point on the concentration scale where inhibition reaches its midpoint – in [8] was 10.6 nM. In addition, the CL in series [13] was 65890 µL/min/mg.

For the origin of these results see ChEMBL document CHEMBL4038302, “Fibroblast Activation Protein α Activated Tripeptide Bufadienolide Antitumor Prodrug with Reduced Cardiotoxicity” (J Med Chem, 2017).
